This note sets out measurements from ChEMBL document CHEMBL1123408, “Influence of alkyl-chain fluorination on the action of mammary tumor inhibiting 2,3-bis(hydroxyphenyl)butanes and 2,3-bis(hydroxyphenyl)but-2-enes” (1986).

Assay [1] addresses T1, Estrogen receptor (Mus musculus) (UniProt O08537+P19785). Conditions: Uterus.
The target of assay [2] is T1, Estrogen receptor (Mus musculus). Conditions: Uterus. This is another data set of the same source.
The target is the same in assay [3].
Assay [4] has the same target. The source holds these as a separate data set.
The target is the same in assay [5]. The following applies: Uterus. This is another data set of the same source.
For assay [6] the target is unchanged. The source holds these as a separate data set.
The target is the same in assay [7]. The source holds these as a separate data set.
The target is the same in assay [8]. Conditions: Uterus. This is another data set of the same source.
For assay [9] the target is unchanged. Conditions: Uterus. This is another data set of the same source.
For assay [10] the target is unchanged. The source holds these as a separate data set.
The target is the same in assay [11]. The following applies: Uterus. The source holds these as a separate data set.
The target is the same in assay [12]. The following applies: Uterus. The source holds these as a separate data set.
Assay [13] shares this target. The following applies: Uterus. The source holds these as a separate data set.
For assay [14] the target is unchanged. Briefly: Uterotrophic effect in BD2F mice bearing transplantable hormone dependent MXT at 0.8 mg dose. It counts as functional, tissue-based. In outline: (§1)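 MXT-bearing female BD2F1 mice (10 per group) dosed sc in olive oil three times weekly for 6 weeks from the day after tumor transplantation. Uteri excised at sacrifice and dry weight determined; values given as mean ± SD.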

The target is the same in assay [15]. Description: Uterotrophic effect in mice at 0.1 ug dose. Set-up: unit not given here. The following applies: Uterus. It counts as functional, tissue-based. In a few lines: (§2)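 Immature female NMRI mice, 20 days old, 10 per group, given daily sc injections of 0.1 mL olive oil solution for 3 days. Uteri removed 24 h after the last dose, fixed in Bouin's solution, washed, dried and weighed. Antiestrogenic testing measured inhibition of estrone-stimulated uterine growth.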

Assay [16] shares this target. Description: Uterotrophic effect in mice at 1 ug dose. It counts as functional, tissue-based. The following applies: Uterus. On the set-up: unit not given here. In outline: as §2
Assay [17] has the same target. Briefly: (§3) Uterotrophic effect in mice at 0 ug dose. The assay is classed as functional, tissue-based. Set-up: unit not given here. The following applies: Uterus. In outline:
as §2

The species named for assay [18] is Mus musculus. Briefly: Relative average tumor wet weight in treated compared to untreated mice at 4 mg dose. The assay is classed as functional. In a few lines: (§4)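 Syngeneic female BD2F1 mice (8–10 weeks) received sc trocar implants of 1–2-mm³ MXT tumor pieces, 10 per group. Treatment began the next day: sc doses in olive oil (solution or suspension), three times weekly for 6 weeks. Tamoxifen-treated control group included. Tumor wet weight measured at sacrifice; expressed as % T/C versus untreated controls.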

Assay [19] has as its target T1, Estrogen receptor (Mus musculus). Description: Uterotrophic effect in BD2F mice bearing transplantable hormone dependent MXT at 4 mg dose. The assay is classed as functional, tissue-based. In outline:
as §1

Assay [20] shares this target. Description: Uterotrophic effect in mice at 10 ug dose. Set-up: unit not given here. It counts as functional, tissue-based. The following applies: Uterus. In outline: as §2
For assay [21], the species on record is Mus musculus. Description: Relative average tumor wet weight in treated compared to untreated mice at 0.8 mg dose. It counts as functional. In a few lines:
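MXT mammary tumor pieces of 1-2 mm³ from syngeneic donors were implanted sc by trocar into female BD2F₁ mice aged 8-10 weeks (20.0 ± 1.7 g), groups of 10. From the next day, compound in olive oil was given sc three times weekly for 6 weeks. Tumor wet weight was measured at the end and expressed as % T/C.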

For assay [22], the species on record is Mus musculus. Description: Relative average tumor wet weight in treated compared to untreated mice at 20 mg dose. The assay is classed as functional. In outline: as §4
In assay [23] the target is T1, Estrogen receptor (Mus musculus). Briefly: (§5) Uterotrophic effect in mice at 100 ug dose. It counts as functional, tissue-based. On the set-up: unit not given here. Conditions: Uterus. In outline:
as §2

Assay [24] shares this target. The description is as §3. The following applies: Uterus. The assay is classed as functional, tissue-based. On the set-up: unit not given here. In a few lines:
as §2
The source holds these as a separate data set.

Assay [25] has the same target. Description: Uterotrophic effect in mice at 5 ug dose. The assay is classed as functional, tissue-based. The following applies: Uterus. In outline:
as §2

Assay [26] has the same target. Description: Uterotrophic effect in BD2F mice bearing transplantable hormone dependent MXT at 20 mg dose. Conditions: Uterus. It counts as functional, tissue-based. In outline:
as §1

The target is the same in assay [27]. Description: Uterotrophic effect in mice at 500 ug dose. Set-up: unit not given here. It counts as functional, tissue-based. The following applies: Uterus. In outline: as §2
Assay [28] has the same target. The assay is described as §5. On the set-up: unit not given here. Conditions: Uterus. The assay is classed as functional, tissue-based. In a few lines:
as §2
This is another data set of the same source.

Assay [29] shares this target. Briefly: Uterotrophic effect in mice at 25 ug dose. It counts as functional, tissue-based. Set-up: unit not given here. Conditions: Uterus. In a few lines:
as §2

Assay [30] shares this target. Briefly: Uterotrophic effect in mice at 1000 ug dose. The assay is classed as functional, tissue-based. Conditions: Uterus. In a few lines: as §2

Molecules are shown by their SMILES.

T1 sequence (O08537 whole entry, looked up): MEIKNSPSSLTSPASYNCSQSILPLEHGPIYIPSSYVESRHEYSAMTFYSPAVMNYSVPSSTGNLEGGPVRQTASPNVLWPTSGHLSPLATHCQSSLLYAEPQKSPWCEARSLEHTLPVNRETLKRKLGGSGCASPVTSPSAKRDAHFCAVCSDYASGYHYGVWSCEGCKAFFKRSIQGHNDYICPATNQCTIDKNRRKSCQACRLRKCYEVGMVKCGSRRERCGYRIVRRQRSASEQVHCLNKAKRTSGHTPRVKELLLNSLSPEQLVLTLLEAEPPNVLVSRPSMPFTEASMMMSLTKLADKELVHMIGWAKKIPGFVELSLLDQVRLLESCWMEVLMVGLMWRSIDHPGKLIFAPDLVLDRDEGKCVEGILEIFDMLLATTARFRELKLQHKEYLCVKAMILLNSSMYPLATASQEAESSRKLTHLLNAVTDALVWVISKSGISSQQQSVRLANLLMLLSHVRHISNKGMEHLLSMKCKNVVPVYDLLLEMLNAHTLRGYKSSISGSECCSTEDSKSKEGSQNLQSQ
T1 sequence (P19785 whole entry, looked up): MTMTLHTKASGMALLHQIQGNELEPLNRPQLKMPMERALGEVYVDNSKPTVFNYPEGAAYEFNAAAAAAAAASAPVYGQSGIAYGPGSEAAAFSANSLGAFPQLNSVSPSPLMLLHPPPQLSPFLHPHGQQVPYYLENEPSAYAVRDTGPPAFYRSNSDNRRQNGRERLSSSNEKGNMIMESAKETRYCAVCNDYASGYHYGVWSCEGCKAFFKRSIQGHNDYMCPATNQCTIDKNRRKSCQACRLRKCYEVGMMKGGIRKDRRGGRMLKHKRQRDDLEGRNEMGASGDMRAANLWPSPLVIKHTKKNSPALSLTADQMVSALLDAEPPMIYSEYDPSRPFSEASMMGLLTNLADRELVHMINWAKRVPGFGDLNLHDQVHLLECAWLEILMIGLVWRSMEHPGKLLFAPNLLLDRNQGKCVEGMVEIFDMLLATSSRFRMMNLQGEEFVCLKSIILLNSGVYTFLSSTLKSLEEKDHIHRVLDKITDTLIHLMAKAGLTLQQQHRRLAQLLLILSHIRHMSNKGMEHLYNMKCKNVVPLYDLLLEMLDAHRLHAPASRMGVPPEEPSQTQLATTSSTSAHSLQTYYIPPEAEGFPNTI

Take `C[C@]12CC[C@@H]3c4ccc(O)cc4CC[C@H]3[C@@H]1CCC2=O`: the Effect in assay [1] came to 47.3; in assay [2], 46.4; in assay [3], 39.3; in assay [4], 41.8; in assay [5] it was 46.8; in [6], 39.5. Also, the Effect in assay [7] was determined as 39.5; in assay [8] it was 46.6; in assay [9], 39.8; in assay [10], 39.5; in assay [11], 46.8; in [12], 45.6. Also, the Effect in assay [13] came to 49.
Take `Oc1ccc([C@H]([C@H](c2ccc(O)cc2)C(F)(F)F)C(F)(F)F)cc1`: the Uterus effect in assay [14] stood at 136; in assay [19], 188. Besides, the Effect in assay [15] is 46.9; in assay [16] it was 42.5; in assay [17], 10.8; in assay [20], 35.4. Also, the TC in the assay filed under Mus musculus [18] is given as 7.2%; in the assay filed under Mus musculus [21] it was 21.3%.
`Oc1cccc(/C(=C(/c2cccc(O)c2)C(F)(F)F)C(F)(F)F)c1`: the TC stood at 11.5% in the assay listed under Mus musculus [22] and 25.7% in the assay filed under Mus musculus [18]. Besides, the Effect was 15.7 in assay [15]; 47.8 in assay [23]; 14.8 in [24]; 43 in assay [25]; 82.1 in assay [26]; 25.3 in assay [16]. The Effect in [27] was found to be 52.6; in assay [28] it was 45.5; in assay [29] it was 47.4; in assay [17], 11.1; in assay [19] (Uterus) it was 74.8; in assay [30], 51.8. In [20], this compound yielded an Effect of 29.
